This is a sample that favours compounds with a hit; in the whole collection about 2.6% have one here.
HSF1 inh: HSF1 inhibition; NIH3T3-HGL HSE-luciferase, MG132-induced, luminescence 8 h; hits give low values; activity change, negative = inhibition, % at 7.5 µM (by protocol); hit rate 0.77% among 300,000;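 active means more than half of replicate wells show activity change below -50%, luminescence cut by over half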;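 further: luciferase reports HSF-1 transcriptional activity via heat shock element; 0% = median of DMSO wells and -100% = zero luminescence signal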
Rad51 HR inh: blocks human Rad51 in homologous recombination; hRad51 DNA strand exchange, fluorescence dequenching; inhibition, % at 10 µM; hit rate 0.085% among 200,000; AID 1385;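 active means inhibition above 40% at the single screening dose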;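 further: 0% = DMSO control wells and 100% = blanks with heterologous ssDNA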
Target sequence (Q06609 whole entry, looked up): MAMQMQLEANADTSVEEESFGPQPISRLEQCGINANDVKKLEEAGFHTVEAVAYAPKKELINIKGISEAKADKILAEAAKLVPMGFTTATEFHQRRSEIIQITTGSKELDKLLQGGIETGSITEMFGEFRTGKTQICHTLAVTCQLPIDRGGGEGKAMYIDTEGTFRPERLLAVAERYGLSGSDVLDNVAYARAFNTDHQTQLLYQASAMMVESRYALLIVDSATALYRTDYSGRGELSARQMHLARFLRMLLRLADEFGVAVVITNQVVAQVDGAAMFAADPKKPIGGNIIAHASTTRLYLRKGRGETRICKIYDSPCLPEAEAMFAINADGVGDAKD
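material = hRad51 filaments on single-stranded DNA | reagent = Donor/quencher-labelled 47-bp dsDNA substrate | compound = 10 µM final, single point | schedule = strand-exchange reaction 15 min at room temperature | measured by = fluorescein emission 520 nm, excitation 485 nm | read-out basis = % inhibition versus plate control and blank means | benchmarks = plate controls and plate blanks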
Hsp70 act: transcriptional activators of Hsp70. HeLa Hsp70 promoter luciferase reporter, luminescence; scaled: vehicle 0, proteasome-inhibitor control 100%. activation, % at 10 µM. hit rate 0.04% among 200,000;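 active means activation above the mean across all tested compounds plus 3 SD, cutoff set per campaign, cut at about 5.5% in these data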;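 further: 100% = MG132 at 30 µM as the positive control and 0% = DMSO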
HSF-1 act: increases HSF-1 driven luciferase reporter signal. NIH3T3-HGL HSF-1 luciferase reporter, MG132, 8 h; 100% = twice DMSO control signal. activation, % at 9 µM. hit rate 1.7% among 300,000;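 active means mean replicate activation of at least 50% with a set share of replicates each reaching 50%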;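 further: 0% = median of the neutral control wells and 100% = twice that signal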
HSV replic up: increases HSV replication in cells. hit rate 0.005% among 220,000. maximum fold increase. HSV replication augmentation in cells, fold increase. AID 1956; in the data active means maximum fold increase above about 1.5; tested in PC3 cells
MDM2 E3 inh: inhibitors of human Mdm2 E3 ubiquitin ligase; Q00987; cell-based MDM2 ubiquitination luciferase reporter, 2 h; 0 = plate control, 100 = twice control, blank-subtracted; signal enhancement, % at 5 µM; hit rate 0.11% among 210,000;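 active means signal enhancement of 30% or more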;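 further: luminescence tracks abundance of the self-degrading MDM2-luciferase fusion protein; higher signal means inhibition of MDM2 E3 ligase activity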
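Test system: stable mammalian line carrying autodegrading MDM2–luciferase fusion reporter; quantity: 2000 cells in each well; times: 4 h cell settling then 2 h compound exposure, 37 °C; detection: luminescence with SteadyLite reagent, 15 min at room temperature; evaluation: percent signal gain over controls, blank-subtracted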
Active calls of the source: *; i = inactive; ? = inconclusive; . = no result given.

SMILES	HSF1 inh	Rad51 HR inh	Hsp70 act	HSF-1 act	HSV replic up	MDM2 E3 inh
COc1ccc(N=C2C(=Nc3ccc(OC)cc3)N(c3ccc(N(C)C)cc3)C(=S)N2c2ccc(OC)cc2)cc1	29	-6	0	63*	i	-21
Oc1ccc(-c2nccc(-c3ccc(F)cc3)n2)cc1	19	.	.	17	.	.
Cc1ccc(OC(=O)c2ccc(C)c(C)c2)cn1	31	-2	0	54*	i	-3
Cc1cccc(N2CCN(C(=O)Cc3ccccc3[N+](=O)[O-])CC2)c1C	11	.	.	11	.	.
COc1ccc(C(=O)/C=C/c2ccccc2)c(OC)c1	34	-1	0	62*	i	10
O=C(O)c1ccccc1C(=O)Nc1ccc(Br)c2cccnc12	36	3	0	51*	i	-9
Cc1ccc(C(=O)CSc2nsc(C)c2C#N)cc1	11	2	0	16	i	-7
COc1ccc2oc(=O)c(C(=O)N3CCN(c4ccccc4)CC3)cc2c1	44	-5	1	82*	i	4
CCOC(=O)C1CCN(C(=O)c2ccco2)CC1	.	76*	0	.	i	2
O=C1c2ccccc2C(=O)C1c1ccc(Br)cc1	-5	.	.	8	.	.
COc1n[nH]c(C(=O)Nc2nc3ccccc3s2)c1[N+](=O)[O-]	-65*	21	0	-69	i	-18
Cc1oc(CN2CCOCC2)cc1C(=O)O	1	16	0	11	i	-8
COc1cccc(-c2c(C(=O)N/N=C(\C)c3ccc(Cl)s3)nnn2-c2nonc2N)c1	27	.	.	56*	.	.
CCOC(=O)c1cccc(NC(=O)CCS(=O)(=O)c2ccc(Br)s2)c1	-92*	0	-1	-93	i	-8
CCn1c(C)c(C2=CCN(S(=O)(=O)c3ccc(C)cc3)CC2)c2ccccc21	13	-62	0	30	?	7
O=C(COC(=O)c1cccs1)c1ccccc1	28	-13	0	49	i	-16
CCCCNC(=S)N(Cc1ccco1)Cc1cc2cc3c(cc2[nH]c1=O)OCCO3	132	.	0	156*	i	-1
O=C(CCc1nc2ccccc2s1)Nc1cccnc1	6	11	0	23	i	-10
O=C(NC1CC1)c1ccc2c3c(cccc13)CC2	-9	.	0	-5	i	-7
COc1ccc(NC(=O)c2csc3c2CCCCC3)c(OC)c1	-3	-10	0	29	i	-10
CCN(CCCNC(=O)CCCCn1c(=O)[nH]c2ccccc2c1=O)c1ccccc1	55	7	0	74*	i	-6
COc1cc(NC(=O)c2cc(C)nc3ccccc23)cc(OC)c1	-60*	-15	0	-70	i	-8
CN(c1ccccc1)c1ccc(/C=C(\CCC(=O)O)c2nc3ccccc3s2)cc1[N+](=O)[O-]	16	5	0	57*	i	-13
COc1ccccc1NC(=O)c1ccc(NS(C)(=O)=O)cc1	1	5	0	10	i	12
CCC1CC(C(=O)Nc2ccccc2)C(=O)O1 (stereo not drawn)	-5	.	.	2	.	.
SMILES	HSF1 inh	Rad51 HR inh	Hsp70 act	HSF-1 act	HSV replic up	MDM2 E3 inh
N#CC1=C(N)Oc2c(oc(CO)cc2=O)C1c1ccsc1 (stereo not drawn)	-4	-2	0	7	i	-13
CCCCc1ccc(NC(=S)NCc2ccc(OC)cc2)cc1	8	-13	0	51*	i	-15
CNc1cc(CSc2ccc(Cl)cc2)nc(C)n1	38	2	0	71*	i	-5
CC(C)(C)c1nc2ccccc2c2nnc(SCC(=O)NCc3ccco3)n12	1	3	0	3	i	-11
CN(CC(=O)Nc1ccc(N2CCOCC2)cc1)CC(=O)Nc1ccccc1C#N	-9	-7	0	-20	i	-12
CC1(C)S[C@@H]2[C@H](NC(=O)C(NC(=O)N3CCNC3=O)c3ccccc3)C(=O)N2[C@H]1C(=O)O (stereo partly drawn)	-1	.	.	4	.	.
CC(C)c1ccc(-c2nc3ccccc3s2)cc1	-91*	9	.	-92	i	-83
CC1=C(C(=O)OCC(C)C)C2(O)C(=O)c3ccccc3C2(O)N1 (stereo not drawn)	7	18	0	16	i	4
Cn1c(O)c(N=NC(=O)c2ccccc2O)c2ccccc21	23	-4	0	20	i	-21
NNC(=O)c1csc(COc2cc(Cl)cc(Cl)c2)n1	3	0	.	-3	i	-8
COc1ccc(OC)c2sc(N(CCCN(C)C)C(=O)CCS(=O)(=O)c3ccccc3)nc12	3	.	.	5	.	.
COc1ccc(O)c(/C=N/Nc2nc3ccccc3[nH]2)c1	179	10	0	236*	i	-11
COc1cccc(C(=O)Nc2ccc(C3CC3(Cl)Cl)cc2)c1 (stereo not drawn)	61	-7	1	103*	i	-5
COc1ccc(C(=O)CSc2nnc(NC(=O)C3CC(=O)N(c4ccccc4)C3)s2)cc1 (stereo not drawn)	2	-1	0	8	i	-9
O=S(=O)(/N=C(/c1ccccc1Cl)N1CCOCC1)c1ccccc1	-58*	-1	0	-68	i	-18
Cc1ccc(NC2OC(CO)C(O)C2O)cc1[N+](=O)[O-] (stereo not drawn)	30	25	0	72*	i	6
COc1cccc(C(=O)c2c(C)c(CCC#N)n3ccccc23)c1OC	120	6	0	180*	i	-4
Cc1cccc(-n2ncc3c(NCc4cccs4)ncnc32)c1	14	-1	0	21	i	-20
O=C(Nc1ccccn1)c1ccc2ccccc2n1	37	4	0	74*	i	-24
COc1cccc(-n2nnc3c(=O)n(Cc4ccccc4Cl)cnc32)c1	-58*	0	0	-62	i	-9
CCN(CC)CCCn1c(=S)[nH]c2ncccc2c1=O	16	-4	0	62*	i	0
COc1cc(C2c3c(oc4ccccc4c3=O)C(=O)N2Cc2ccco2)ccc1O (stereo not drawn)	-4	-5	0	-6	i	3
O=Cc1ccc(-c2nc3ccccc3s2)o1	36	3	0	63*	i	-26
CC12CCC(C(=O)CC1=O)C2(C)C (stereo not drawn)	0	.	.	0	.	.
Cc1cc(C)nc(N(C#N)CN2C(=O)c3ccccc3C2=O)n1	2	-3	0	12	i	-13
Cc1ccc(-n2ncc(Br)c(Br)c2=O)cc1	-85*	6	5	-85	i	-17
Fc1ccc2nc(Nc3nc4cc5c(cc4s3)OCO5)sc2c1	29	-30	0	36	i	2
c1ccc(N2CCN(c3ccccc3)C2c2cccs2)cc1	22	-26	0	14	i	36*
